# In ChEMBL document CHEMBL2177098, “Synthesis and evaluation of novel ¹⁸F labeled 2-pyridinylbenzoxazole and 2-pyridinylbenzothiazole derivatives as ligands for positron emission tomography (PET) imaging of β-amyloid plaques” (J Med Chem, 2012):
# Key:
# Intestine [1] = experiment: Drug uptake in ICR mouse intestine assessed per organ at 370 kBq/100 ul, iv at 30 mins by gamma-counting analysis; type: ADME, organism-based; settings: in vivo, 0.5 h
# Procedure, shortened: (§1)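 Male ICR mice (5 weeks, about 20 g) got 18F tracer in saline (370 KBq per 100 μL) via tail vein; n = 5 per time point, killed at 2, 10, 30, 60 min. Organs removed and γ-counted against diluted injectate; expressed as % injected dose per organ.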
# Intestine [2] = experiment: Drug uptake in ICR mouse intestine assessed per organ at 370 kBq/100 ul, iv at 10 mins by gamma-counting analysis; type: ADME, organism-based; settings: in vivo; procedure, shortened: as §1
# Intestine [3] = experiment: Drug uptake in ICR mouse intestine assessed per organ at 370 kBq/100 ul, iv at 2 mins by gamma-counting analysis; type: ADME, organism-based; settings: in vivo; procedure, shortened: as §1
# Stomach [4] = experiment: Drug uptake in ICR mouse stomach assessed per organ at 370 kBq/100 ul, iv at 60 mins by gamma-counting analysis; type: ADME, organism-based; settings: in vivo, 1 h
# Procedure, shortened: (§2)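 Normal male ICR mice (5 weeks, about 20 g) received the ¹⁸F tracer in saline (370 KBq per 100 μL) by tail-vein injection. Groups of n = 5 were killed at 2, 10, 30 and 60 min. Organs were removed, weighed and γ-counted against diluted aliquots of the injectate, giving % dose per gram. Stomach and intestine were expressed per organ. The brain ratio is 2 min/60 min uptake. Values are mean ± SD.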
# Stomach [5] = experiment: Drug uptake in ICR mouse stomach assessed per organ at 370 kBq/100 ul, iv at 30 mins by gamma-counting analysis; type: ADME, organism-based; settings: in vivo, 0.5 h; procedure, shortened: as §1
# Stomach [6] = experiment: Drug uptake in ICR mouse stomach assessed per organ at 370 kBq/100 ul, iv at 10 mins by gamma-counting analysis; type: ADME, organism-based; settings: in vivo; procedure, shortened: as §1
# Stomach [7] = experiment: Drug uptake in ICR mouse stomach assessed per organ at 370 kBq/100 ul, iv at 2 mins by gamma-counting analysis; type: ADME, organism-based; settings: in vivo; procedure, shortened: as §1
# Kidney [8] = experiment: Drug uptake in ICR mouse kidney at 370 kBq/100 ul, iv at 60 mins by gamma-counting analysis; type: ADME, organism-based; settings: in vivo, 1 h
# Procedure, shortened: (§3)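 Male ICR mice (5 weeks, about 20 g) got 18F tracer in saline (370 KBq per 100 μL) via tail vein; n = 5 per time point, killed at 2, 10, 30, 60 min. Organs weighed and γ-counted; percent dose per gram wet tissue from comparison with diluted injectate aliquots.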
# Kidney [9] = experiment: Drug uptake in ICR mouse kidney at 370 kBq/100 ul, iv at 30 mins by gamma-counting analysis; type: ADME, organism-based; settings: in vivo, 0.5 h; procedure, shortened: as §3
# Kidney [10] = experiment: Drug uptake in ICR mouse kidney at 370 kBq/100 ul, iv at 10 mins by gamma-counting analysis; type: ADME, organism-based; settings: in vivo; procedure, shortened: as §3
# Lung [11] = experiment: Drug uptake in ICR mouse lung at 370 kBq/100 ul, iv at 60 mins by gamma-counting analysis; type: ADME, organism-based; settings: in vivo, 1 h; procedure, shortened: as §3
# Kidney [12] = experiment: Drug uptake in ICR mouse kidney at 370 kBq/100 ul, iv at 2 mins by gamma-counting analysis; type: ADME, organism-based; settings: in vivo; procedure, shortened: as §3
# Lung [13] = experiment: Drug uptake in ICR mouse lung at 370 kBq/100 ul, iv at 30 mins by gamma-counting analysis; type: ADME, organism-based; settings: in vivo, 0.5 h; procedure, shortened: as §3
# Lung [14] = experiment: Drug uptake in ICR mouse lung at 370 kBq/100 ul, iv at 10 mins by gamma-counting analysis; type: ADME, organism-based; settings: in vivo; procedure, shortened: as §3
# Lung [15] = experiment: Drug uptake in ICR mouse lung at 370 kBq/100 ul, iv at 2 mins by gamma-counting analysis; type: ADME, organism-based; settings: in vivo; procedure, shortened: as §3
# Spleen [16] = experiment: Drug uptake in ICR mouse spleen at 370 kBq/100 ul, iv at 60 mins by gamma-counting analysis; type: ADME, organism-based; settings: in vivo, 1 h; procedure, shortened: as §3
# Spleen [17] = experiment: Drug uptake in ICR mouse spleen at 370 kBq/100 ul, iv at 10 mins by gamma-counting analysis; type: ADME, organism-based; settings: in vivo; procedure, shortened: as §3
# Spleen [18] = experiment: Drug uptake in ICR mouse spleen at 370 kBq/100 ul, iv at 30 mins by gamma-counting analysis; type: ADME, organism-based; settings: in vivo, 0.5 h; procedure, shortened: as §3
# Spleen [19] = experiment: Drug uptake in ICR mouse spleen at 370 kBq/100 ul, iv at 2 mins by gamma-counting analysis; type: ADME, organism-based; settings: in vivo; procedure, shortened: as §3
# Liver [20] = experiment: Drug uptake in ICR mouse liver at 370 kBq/100 ul, iv at 60 mins by gamma-counting analysis; type: ADME, organism-based; settings: in vivo, 1 h; procedure, shortened: as §3
# Liver [21] = experiment: Drug uptake in ICR mouse liver at 370 kBq/100 ul, iv at 30 mins by gamma-counting analysis; type: ADME, organism-based; settings: in vivo, 0.5 h; procedure, shortened: as §3
# Liver [22] = experiment: Drug uptake in ICR mouse liver at 370 kBq/100 ul, iv at 2 mins by gamma-counting analysis; type: ADME, organism-based; settings: in vivo; procedure, shortened: as §3
# Liver [23] = experiment: Drug uptake in ICR mouse liver at 370 kBq/100 ul, iv at 10 mins by gamma-counting analysis; type: ADME, organism-based; settings: in vivo; procedure, shortened: as §3
# Heart [24] = experiment: Drug uptake in ICR mouse heart at 370 kBq/100 ul, iv at 60 mins by gamma-counting analysis; type: ADME, organism-based; settings: in vivo, 1 h; procedure, shortened: as §3
# Heart [25] = experiment: Drug uptake in ICR mouse heart at 370 kBq/100 ul, iv at 30 mins by gamma-counting analysis; type: ADME, organism-based; settings: in vivo, 0.5 h; procedure, shortened: as §3
# Heart [26] = experiment: Drug uptake in ICR mouse heart at 370 kBq/100 ul, iv at 10 mins by gamma-counting analysis; type: ADME, organism-based; settings: in vivo; procedure, shortened: as §3
# Brain [27] = experiment: Drug uptake in ICR mouse brain at 370 kBq/100 ul, iv at 60 mins by gamma-counting analysis; type: ADME, organism-based; settings: in vivo, 1 h; procedure, shortened: as §3
# Heart [28] = experiment: Drug uptake in ICR mouse heart at 370 kBq/100 ul, iv at 2 mins by gamma-counting analysis; type: ADME, organism-based; settings: in vivo; procedure, shortened: as §3
# Brain [29] = experiment: Drug uptake in ICR mouse brain at 370 kBq/100 ul, iv at 30 mins by gamma-counting analysis; type: ADME, organism-based; settings: in vivo, 0.5 h; procedure, shortened: as §3
# Brain [30] = experiment: Drug uptake in ICR mouse brain at 370 kBq/100 ul, iv at 10 mins by gamma-counting analysis; type: ADME, organism-based; settings: in vivo; procedure, shortened: as §3
# Brain [31] = experiment: Drug uptake in ICR mouse brain at 370 kBq/100 ul, iv at 2 mins by gamma-counting analysis; type: ADME, organism-based; settings: in vivo; procedure, shortened: as §3
# Blood [32] = experiment: Drug uptake in ICR mouse blood at 370 kBq/100 ul, iv at 30 mins by gamma-counting analysis; type: ADME, organism-based; settings: in vivo, 0.5 h; procedure, shortened: as §3
# Blood [33] = experiment: Drug uptake in ICR mouse blood at 370 kBq/100 ul, iv at 60 mins by gamma-counting analysis; type: ADME, organism-based; settings: in vivo, 1 h; procedure, shortened: as §3
# Blood [34] = experiment: Drug uptake in ICR mouse blood at 370 kBq/100 ul, iv at 10 mins by gamma-counting analysis; type: ADME, organism-based; settings: in vivo; procedure, shortened: as §3
# Blood [35] = experiment: Drug uptake in ICR mouse blood at 370 kBq/100 ul, iv at 2 mins by gamma-counting analysis; type: ADME, organism-based; settings: in vivo; procedure, shortened: as §3
# Brain [36] = experiment: Drug uptake in healthy human brain at 370 KBq/100 ul after 1 hr by autoradiographic analysis; type: ADME, tissue-based; settings: in vitro
# [37] = Displacement of [125I]-IMPY from amyloid beta (1 to 42) fibrils after 2 hrs by gamma-counting analysis
# Procedure, shortened: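 Competition binding with aggregated Aβ1-42 fibrils and [125I]IMPY (60000−100000 cpm/100 μL) in 0.05% BSA (1 mL total); inhibitors 10⁻⁴−10^−8.5 M in ethanol. Incubated 37 °C for 2 h, then GF/B vacuum filtration with PBS (0.02 M, pH 7.4) washes and γ counting. Three repeats; IC50 converted to Ki by Cheng−Prusoff.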
# Brain [38] = experiment: Drug uptake in wild type C57BL6 mouse brain at 370 KBq/100 ul after 1 hr by autoradiographic analysis; type: ADME, tissue-based; settings: in vitro
# Procedure, shortened: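 Paraffin brain sections from 12-month-old male control C57BL6 mice were deparaffinized through xylene and graded ethanol, then held in PBS (0.2 M, pH 7.4) for 30 min. They were incubated with the ¹⁸F tracer (370 KBq per 100 μL) for 1 h at room temperature. Sections were washed in 40% EtOH, rinsed with water for 1 min, dried, and exposed to a phosphor plate for 2 h. The same sections were then stained with thioflavin S.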
# [39] = n-Octanol-PBS buffer partition coefficient, log D of the compound at 1.5 MBq after 3 mins at pH 7.4; type: physicochemical
# Procedure, shortened: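 The tracer was partitioned between n-octanol and PBS by vortexing for 3 min at room temperature, then centrifuged for 5 min at 3000 rpm. Samples of the octanol (50 μL) and aqueous (500 μL) layers were counted. log D is the log of the octanol/PBS counts-per-gram ratio. The octanol layer was repartitioned until values were consistent. Measured in triplicate and repeated three times.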
# Brain [40] = experiment: Ratio of drug uptake in brain at 2 mins to drug uptake in brain at 60 mins in ICR mouse at 370 KBq/100 ul, iv; type: ADME, organism-based; settings: in vivo; procedure, shortened: as §2
# Bone [41] = experiment: Drug uptake in ICR mouse bone at 370 kBq/100 ul, iv at 60 mins by gamma-counting analysis; type: ADME, organism-based, Bone element; settings: in vivo, 1 h; procedure, shortened: as §3
# Bone [42] = experiment: Drug uptake in ICR mouse bone at 370 kBq/100 ul, iv at 30 mins by gamma-counting analysis; type: ADME, organism-based, Bone element; settings: in vivo, 0.5 h; procedure, shortened: as §3
# Bone [43] = experiment: Drug uptake in ICR mouse bone at 370 kBq/100 ul, iv at 2 mins by gamma-counting analysis; type: ADME, organism-based, Bone element; settings: in vivo; procedure, shortened: as §3
# Bone [44] = experiment: Drug uptake in ICR mouse bone at 370 kBq/100 ul, iv at 10 mins by gamma-counting analysis; type: ADME, organism-based, Bone element; settings: in vivo; procedure, shortened: as §3
# Intestine [45] = experiment: Drug uptake in ICR mouse intestine assessed per organ at 370 kBq/100 ul, iv at 60 mins by gamma-counting analysis; type: ADME, organism-based; settings: in vivo, 1 h; procedure, shortened: as §1
smiles,measurement,setting,value
CNc1ccc(-c2nc3ccc(OCC[18F])cc3s2)cn1,Drug uptake,Intestine [1],25.23 %ID
same,Drug uptake,Intestine [2],11.15 %ID
same,Drug uptake,Intestine [3],12.06 %ID
same,Drug uptake,Stomach [4],3.67 %ID
same,Drug uptake,Stomach [5],4.63 %ID
same,Drug uptake,Stomach [6],5.61 %ID
same,Drug uptake,Stomach [7],3.61 %ID
same,Drug uptake,Kidney [8],3.45 % ID/g
same,Drug uptake,Kidney [9],3.62 % ID/g
same,Drug uptake,Kidney [10],4.42 % ID/g
same,Drug uptake,Lung [11],2.72 % ID/g
same,Drug uptake,Kidney [12],9.57 % ID/g
same,Drug uptake,Lung [13],3.57 % ID/g
same,Drug uptake,Lung [14],3.02 % ID/g
same,Drug uptake,Lung [15],5.85 % ID/g
same,Drug uptake,Spleen [16],2.86 % ID/g
same,Drug uptake,Spleen [17],3.29 % ID/g
same,Drug uptake,Spleen [18],2.87 % ID/g
same,Drug uptake,Spleen [19],4.52 % ID/g
same,Drug uptake,Liver [20],3.06 % ID/g
same,Drug uptake,Liver [21],4.28 % ID/g
same,Drug uptake,Liver [22],10.4 % ID/g
same,Drug uptake,Liver [23],5.94 % ID/g
same,Drug uptake,Heart [24],3.7 % ID/g
same,Drug uptake,Heart [25],3.33 % ID/g
same,Drug uptake,Heart [26],3.11 % ID/g
same,Drug uptake,Brain [27],2.83 % ID/g
same,Drug uptake,Heart [28],5.59 % ID/g
same,Drug uptake,Brain [29],3.38 % ID/g
same,Drug uptake,Brain [30],4.54 % ID/g
same,Drug uptake,Brain [31],7.87 % ID/g
same,Drug uptake,Blood [32],4.45 % ID/g
same,Drug uptake,Blood [33],4.45 % ID/g
same,Drug uptake,Blood [34],3.94 % ID/g
same,Drug uptake,Blood [35],4.31 % ID/g
same,Drug uptake,Brain [36],Not Active
same,Ki,[37],10.1 nM
same,Drug uptake,Brain [38],Not Active
same,logD at 0.05 h,[39],3.59
same,Ratio,Brain [40],2.78
same,Drug uptake,Bone [41],6.7 % ID/g
same,Drug uptake,Bone [42],3.77 % ID/g
same,Drug uptake,Bone [43],2.04 % ID/g
same,Drug uptake,Bone [44],2.43 % ID/g
same,Drug uptake,Intestine [45],19 %ID
